Laboratory results from ChEMBL document CHEMBL3870325 (Bioorg Med Chem, 2017).
Values belong to the compound of their own block, whether it stands above or below them.

Legend:
[1] = biological target: T1, Epidermal growth factor receptor (Homo sapiens, UniProt P00533)
Histone deacetylase 1 = Histone deacetylase 1 (Homo sapiens, UniProt Q13547); experiment: Inhibition of HDAC1 (unknown origin) using acetylated peptide substrate preincubated for 15 mins followed by substrate addition measured after 60 mins by fluorescence analysis
cells [2] = assay type: functional, cell-based; settings: Homo sapiens, BT-474, 48 h
[3] = biological target: T2, Protein deacetylase HDAC6 (Homo sapiens, UniProt Q9UBN7); experiment: Inhibition of HDAC6 (unknown origin) using acetylated peptide substrate preincubated for 15 mins followed by substrate addition measured after 60 mins by fluorescence analysis
T2 sequence (Q9UBN7 whole entry): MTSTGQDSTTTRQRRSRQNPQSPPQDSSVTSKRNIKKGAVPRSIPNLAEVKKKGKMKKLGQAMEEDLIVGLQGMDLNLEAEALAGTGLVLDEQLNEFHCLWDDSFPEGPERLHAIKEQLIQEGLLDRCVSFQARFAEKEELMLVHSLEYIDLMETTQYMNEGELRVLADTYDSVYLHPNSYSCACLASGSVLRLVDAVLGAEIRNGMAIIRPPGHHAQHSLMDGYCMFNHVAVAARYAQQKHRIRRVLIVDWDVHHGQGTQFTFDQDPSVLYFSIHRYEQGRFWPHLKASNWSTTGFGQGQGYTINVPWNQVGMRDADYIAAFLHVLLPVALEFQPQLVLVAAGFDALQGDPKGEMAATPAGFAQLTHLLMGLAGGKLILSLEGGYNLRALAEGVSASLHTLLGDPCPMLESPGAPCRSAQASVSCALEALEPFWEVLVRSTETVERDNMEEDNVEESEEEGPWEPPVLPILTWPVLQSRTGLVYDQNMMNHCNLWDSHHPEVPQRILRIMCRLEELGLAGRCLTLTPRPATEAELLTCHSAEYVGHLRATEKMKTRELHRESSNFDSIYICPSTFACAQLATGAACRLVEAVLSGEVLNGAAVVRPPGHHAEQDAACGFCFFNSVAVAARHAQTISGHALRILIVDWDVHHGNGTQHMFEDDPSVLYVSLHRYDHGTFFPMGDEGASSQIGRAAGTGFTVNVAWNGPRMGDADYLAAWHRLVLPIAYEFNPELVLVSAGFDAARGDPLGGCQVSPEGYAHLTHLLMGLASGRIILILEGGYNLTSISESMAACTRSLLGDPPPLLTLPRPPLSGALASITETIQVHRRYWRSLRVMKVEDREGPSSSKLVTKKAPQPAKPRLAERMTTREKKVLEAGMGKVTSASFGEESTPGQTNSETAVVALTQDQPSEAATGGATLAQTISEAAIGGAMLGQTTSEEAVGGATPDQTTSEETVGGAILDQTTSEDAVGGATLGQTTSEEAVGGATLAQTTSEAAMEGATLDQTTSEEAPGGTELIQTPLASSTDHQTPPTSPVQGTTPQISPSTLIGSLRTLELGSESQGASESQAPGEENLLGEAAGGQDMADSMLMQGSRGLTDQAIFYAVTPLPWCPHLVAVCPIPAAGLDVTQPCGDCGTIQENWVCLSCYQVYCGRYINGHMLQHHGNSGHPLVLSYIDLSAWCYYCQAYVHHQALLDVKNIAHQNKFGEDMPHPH

[4] = biological target: T3, Receptor tyrosine-protein kinase erbB-2 (Homo sapiens, UniProt P04626); experiment: Inhibition of HER2 (unknown origin) assessed as remaining ATP level measured after 15 mins by luminescence analysis
Procedure, shortened: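 Kinase run as a contracted HTRF assay. Compounds in 3-fold dilution in 2.5% DMSO/kinase buffer, mixed with kinase and substrate, preincubated 15 min at RT. ATP added to start, reaction 30 min at RT. Stopped with Streptavidin-XL665 plus europium-cryptate TK antibody (1:100). Excitation 320 nm, 665/615 nm emission ratio. IC50 from inhibition curves, results from 2 assays.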

cells [5] = assay type: functional, cell-based; settings: Homo sapiens, A549, 48 h
cells [6] = settings: Homo sapiens, NCI-H1975, 48 h
cells [7] = settings: Homo sapiens, SK-BR-3, 48 h
cells [8] = settings: Homo sapiens, A-431, 48 h
[9] = biological target: T1, Epidermal growth factor receptor; experiment: Inhibition of EGFR in human A549 cells assessed as suppression of EGFR phosphorylation at Tyr1068 residue measured after 24 hrs by Western blot analysis; assay type: cell-based
Procedure, shortened: (§1)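 A549 cells treated 24 h across a dose range. Lysate protein (20-40 µg) run on 7.5%-15% SDS-PAGE and blotted to PVDF. Membranes blocked 2 h in TBST with 5% BSA. Primary antibody (p-EGFR Tyr1068, p-EGFR Tyr1173, total EGFR, acetyl-histone H3 Lys27) applied 8-12 h at 4°C. HRP secondary, chemiluminescent detection.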

A549 = experiment: Inhibition of HDAC in human A549 cells assessed as activation of H3 hyperacetylation measured after 24 hrs by Western blot analysis; assay type: cell-based
Procedure, shortened: as §1

[10] = biological target: T3, Receptor tyrosine-protein kinase erbB-2; settings: BT-474, 25 uM
[11] = biological target: T1, Epidermal growth factor receptor; experiment: Inhibition of EGFR in human A549 cells assessed as suppression of EGFR phosphorylation at Tyr1173 residue measured after 24 hrs by Western blot analysis; assay type: cell-based
Procedure, shortened: as §1

[12] = biological target: T1, Epidermal growth factor receptor; settings: A549, 0.5 uM
BT-474 [13] = experiment: Induction of apoptosis in human BT474 cells assessed as necrotic cells at 5 uM measured after 48 hrs by Annexin V-FITC/propidium iodide staining based flow cytometry (reference value: 0.06%); assay type: functional
BT-474 [14] = experiment: Induction of apoptosis in human BT474 cells assessed as viable cells at 1 uM measured after 48 hrs by Annexin V-FITC/propidium iodide staining based flow cytometry (reference value: 96.76%); assay type: functional; settings: BT-474, 48 h, read-out: Activity
BT-474 [15] = experiment: Induction of apoptosis in human BT474 cells assessed as late apoptotic cells at 2.5 uM measured after 48 hrs by Annexin V-FITC/propidium iodide staining based flow cytometry (reference value: 0.32%); assay type: functional
BT-474 [16] = experiment: Induction of apoptosis in human BT474 cells assessed as early apoptotic cells at 1 uM measured after 48 hrs by Annexin V-FITC/propidium iodide staining based flow cytometry (reference value: 2.87%); assay type: functional
BT-474 [17] = experiment: Induction of apoptosis in human BT474 cells assessed as necrotic cells at 2.5 uM measured after 48 hrs by Annexin V-FITC/propidium iodide staining based flow cytometry (reference value: 0.06%); assay type: functional
BT-474 [18] = experiment: Induction of apoptosis in human BT474 cells assessed as late apoptotic cells at 1 uM measured after 48 hrs by Annexin V-FITC/propidium iodide staining based flow cytometry (reference value: 0.32%); assay type: functional
BT-474 [19] = experiment: Induction of apoptosis in human BT474 cells measured after 48 hrs by Annexin V-FITC/propidium iodide staining based flow cytometry; assay type: functional, cell-based
BT-474 [20] = experiment: Induction of apoptosis in human BT474 cells assessed as viable cells at 5 uM measured after 48 hrs by Annexin V-FITC/propidium iodide staining based flow cytometry (reference value: 96.76%); assay type: functional; settings: BT-474, 48 h, read-out: Activity
BT-474 [21] = experiment: Induction of apoptosis in human BT474 cells assessed as early apoptotic cells at 5 uM measured after 48 hrs by Annexin V-FITC/propidium iodide staining based flow cytometry (reference value: 2.87%); assay type: functional
BT-474 [22] = experiment: Induction of apoptosis in human BT474 cells assessed as early apoptotic cells at 2.5 uM measured after 48 hrs by Annexin V-FITC/propidium iodide staining based flow cytometry (reference value: 2.87%); assay type: functional
[23] = biological target: T1, Epidermal growth factor receptor; settings: A549, 0.5 uM; remark: listed apart in the source
BT-474 [24] = experiment: Induction of apoptosis in human BT474 cells assessed as late apoptotic cells at 5 uM measured after 48 hrs by Annexin V-FITC/propidium iodide staining based flow cytometry (reference value: 0.32%); assay type: functional
BT-474 [25] = experiment: Induction of apoptosis in human BT474 cells assessed as viable cells at 2.5 uM measured after 48 hrs by Annexin V-FITC/propidium iodide staining based flow cytometry (reference value: 96.76%); assay type: functional; settings: BT-474, 48 h, read-out: Activity
[26] = biological target: T3, Receptor tyrosine-protein kinase erbB-2; settings: BT-474, 1 uM
BT-474 [27] = experiment: Induction of apoptosis in human BT474 cells assessed as necrotic cells at 1 uM measured after 48 hrs by Annexin V-FITC/propidium iodide staining based flow cytometry (reference value: 0.06%); assay type: functional

T3 sequence (P04626 whole entry): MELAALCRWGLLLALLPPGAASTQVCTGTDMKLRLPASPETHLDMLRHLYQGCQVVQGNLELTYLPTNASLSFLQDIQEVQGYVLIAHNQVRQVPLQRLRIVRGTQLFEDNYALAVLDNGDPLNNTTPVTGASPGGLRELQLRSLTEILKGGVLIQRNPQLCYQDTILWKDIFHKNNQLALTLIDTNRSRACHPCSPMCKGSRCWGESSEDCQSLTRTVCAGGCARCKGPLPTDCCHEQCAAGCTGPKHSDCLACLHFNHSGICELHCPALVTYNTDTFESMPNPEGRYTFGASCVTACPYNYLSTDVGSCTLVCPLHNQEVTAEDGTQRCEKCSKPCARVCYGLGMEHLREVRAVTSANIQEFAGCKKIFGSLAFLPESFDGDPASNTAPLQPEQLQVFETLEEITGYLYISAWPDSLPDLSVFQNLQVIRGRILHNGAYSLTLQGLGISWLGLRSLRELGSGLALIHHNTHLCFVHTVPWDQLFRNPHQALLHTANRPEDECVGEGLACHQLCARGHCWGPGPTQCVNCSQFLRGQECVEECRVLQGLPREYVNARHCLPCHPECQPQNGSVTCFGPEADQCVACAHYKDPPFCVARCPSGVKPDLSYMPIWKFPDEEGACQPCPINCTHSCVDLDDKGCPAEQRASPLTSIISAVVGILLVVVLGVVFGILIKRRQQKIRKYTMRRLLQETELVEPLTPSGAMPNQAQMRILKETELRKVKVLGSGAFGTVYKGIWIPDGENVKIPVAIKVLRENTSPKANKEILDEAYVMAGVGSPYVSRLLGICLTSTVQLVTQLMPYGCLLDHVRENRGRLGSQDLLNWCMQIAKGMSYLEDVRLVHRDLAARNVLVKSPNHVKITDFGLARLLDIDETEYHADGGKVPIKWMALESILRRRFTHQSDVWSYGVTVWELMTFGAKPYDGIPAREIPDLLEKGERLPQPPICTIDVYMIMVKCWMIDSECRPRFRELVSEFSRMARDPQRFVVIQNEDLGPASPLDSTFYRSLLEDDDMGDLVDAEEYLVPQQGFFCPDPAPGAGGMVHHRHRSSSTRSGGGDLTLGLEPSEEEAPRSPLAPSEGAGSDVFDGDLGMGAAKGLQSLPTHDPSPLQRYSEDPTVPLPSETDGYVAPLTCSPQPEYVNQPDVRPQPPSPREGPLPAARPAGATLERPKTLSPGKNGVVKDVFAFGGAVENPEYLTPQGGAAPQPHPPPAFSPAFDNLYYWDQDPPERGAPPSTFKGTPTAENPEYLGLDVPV
Chain of Histone deacetylase 1 (Q13547 whole entry): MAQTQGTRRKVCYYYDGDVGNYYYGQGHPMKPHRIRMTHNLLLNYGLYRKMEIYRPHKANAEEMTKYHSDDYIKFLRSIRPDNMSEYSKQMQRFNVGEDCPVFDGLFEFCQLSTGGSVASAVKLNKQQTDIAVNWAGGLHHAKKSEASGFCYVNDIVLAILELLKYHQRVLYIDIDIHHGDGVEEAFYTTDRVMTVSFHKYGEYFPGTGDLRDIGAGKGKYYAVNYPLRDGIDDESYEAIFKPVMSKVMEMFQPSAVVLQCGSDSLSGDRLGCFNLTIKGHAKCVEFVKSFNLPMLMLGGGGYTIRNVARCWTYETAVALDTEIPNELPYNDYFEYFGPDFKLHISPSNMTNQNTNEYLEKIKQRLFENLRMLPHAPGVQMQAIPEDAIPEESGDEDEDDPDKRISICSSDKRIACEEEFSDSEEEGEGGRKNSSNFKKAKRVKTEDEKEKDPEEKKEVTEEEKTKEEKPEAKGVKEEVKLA
T1 sequence (P00533 whole entry): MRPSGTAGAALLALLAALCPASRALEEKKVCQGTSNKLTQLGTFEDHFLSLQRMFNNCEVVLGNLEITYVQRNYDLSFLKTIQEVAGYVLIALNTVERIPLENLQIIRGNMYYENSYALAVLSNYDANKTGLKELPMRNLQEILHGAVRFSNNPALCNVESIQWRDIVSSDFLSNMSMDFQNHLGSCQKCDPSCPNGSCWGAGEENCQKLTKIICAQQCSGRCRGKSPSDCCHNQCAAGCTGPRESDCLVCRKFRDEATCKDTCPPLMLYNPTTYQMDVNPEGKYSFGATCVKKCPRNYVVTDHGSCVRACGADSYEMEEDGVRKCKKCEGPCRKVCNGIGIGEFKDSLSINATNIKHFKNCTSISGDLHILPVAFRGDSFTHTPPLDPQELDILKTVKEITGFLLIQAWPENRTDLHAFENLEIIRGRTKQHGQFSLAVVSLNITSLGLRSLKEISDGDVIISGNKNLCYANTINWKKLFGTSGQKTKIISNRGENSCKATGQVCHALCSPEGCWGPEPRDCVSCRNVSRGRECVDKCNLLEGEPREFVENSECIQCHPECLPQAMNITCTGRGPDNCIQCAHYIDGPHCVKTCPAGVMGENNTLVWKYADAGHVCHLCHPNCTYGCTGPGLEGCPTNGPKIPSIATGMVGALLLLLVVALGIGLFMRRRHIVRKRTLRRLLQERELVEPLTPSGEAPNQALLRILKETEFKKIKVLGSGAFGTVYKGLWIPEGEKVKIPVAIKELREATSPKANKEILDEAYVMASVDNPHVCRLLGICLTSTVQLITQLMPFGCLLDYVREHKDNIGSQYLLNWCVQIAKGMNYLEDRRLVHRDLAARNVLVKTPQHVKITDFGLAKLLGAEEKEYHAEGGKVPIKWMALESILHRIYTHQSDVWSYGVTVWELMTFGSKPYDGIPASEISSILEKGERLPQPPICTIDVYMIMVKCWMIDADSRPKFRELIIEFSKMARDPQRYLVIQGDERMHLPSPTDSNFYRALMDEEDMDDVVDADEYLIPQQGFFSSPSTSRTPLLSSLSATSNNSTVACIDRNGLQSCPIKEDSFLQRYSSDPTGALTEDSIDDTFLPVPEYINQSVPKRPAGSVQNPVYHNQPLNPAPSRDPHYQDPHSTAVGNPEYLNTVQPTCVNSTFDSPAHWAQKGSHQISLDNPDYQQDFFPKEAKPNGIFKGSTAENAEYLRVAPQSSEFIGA

IC50 [1]: 1.9 nM
IC50 (Histone deacetylase 1): 38.6 nM
IC50 (cells [2]): 2200 nM
IC50 [3]: 94.2 nM
IC50 [4]: 193 nM
IC50 (cells [5]): > 50000 nM
Compound: O=C(CCCCCn1cc(-c2ccc3ncnc(Nc4ccc(OCc5cccc(F)c5)c(Cl)c4)c3c2)nn1)NO

IC50 (cells [6]): 8760 nM
IC50 [1]: 0.69 nM
IC50 (Histone deacetylase 1): 2.6 nM
IC50 (cells [2]): 3630 nM
IC50 [3]: 8.4 nM
IC50 (cells [7]): 1270 nM
IC50 [4]: 177 nM
IC50 (cells [8]): 1950 nM
IC50 (cells [5]): 510 nM
Compound: O=C(CCCCCCn1cc(-c2ccc3ncnc(Nc4ccc(F)c(Cl)c4)c3c2)nn1)NO

IC50 [1]: 0.65 nM
IC50 (Histone deacetylase 1): 7 nM
IC50 (cells [2]): 26000 nM
IC50 [3]: 9.5 nM
IC50 [4]: 166 nM
IC50 (cells [5]): > 50000 nM
Compound: O=C(CCCCCn1cc(-c2ccc3ncnc(Nc4ccc(F)c(Cl)c4)c3c2)nn1)NO

inhibition [9]: Dose-dependent effect
IC50 (cells [6]): 8050 nM
IC50 [1]: 0.12 nM
inhibition [10]: 100%
inhibition [11]: Dose-dependent effect
inhibition [12]: 100%
IC50 (Histone deacetylase 1): 0.72 nM
IC50 (cells [2]): 3880 nM
IC50 [3]: 3.2 nM
IC50 (cells [7]): 690 nM
IC50 [4]: 175 nM
IC50 (cells [8]): 490 nM
inhibition [23]: 100%
inhibition [26]: 100%
IC50 (cells [5]): 630 nM
Compound: O=C(CCCCCCn1cc(-c2ccc3ncnc(Nc4cccc(Cl)c4F)c3c2)nn1)NO
inhibition (A549): Dose-dependent effect
Activity (BT-474 [13]): 1.36%
viability at 1 µM (BT-474 [14]): 86.3%
Activity (BT-474 [15]): 19.73%
Activity (BT-474 [16]): 8.27%
Activity (BT-474 [17]): 0.89%
Activity (BT-474 [18]): 5.1%
Activity (BT-474 [19]): Dose-dependent effect
viability at 5 µM (BT-474 [20]): 34.8%
Activity (BT-474 [21]): 22.02%
Activity (BT-474 [22]): 14.83%
Activity (BT-474 [24]): 41.84%
viability at 2.5 µM (BT-474 [25]): 64.5%
Activity (BT-474 [27]): 0.34%

IC50 [1]: 6.9 nM
IC50 (Histone deacetylase 1): 7.2 nM
IC50 (cells [2]): 20600 nM
IC50 [3]: 14.3 nM
IC50 [4]: 537 nM
IC50 (cells [5]): 9960 nM
Compound: O=C(CCCCCn1cc(-c2ccc3ncnc(Nc4ccc(OCc5nccs5)c(Cl)c4)c3c2)nn1)NO

IC50 [1]: 10 nM
IC50 (Histone deacetylase 1): 5.2 nM
IC50 (cells [2]): 4410 nM
IC50 [3]: 13.8 nM
IC50 [4]: > 1000 nM
IC50 (cells [5]): 16500 nM
Compound: Cc1ccc(Oc2ccc(Nc3ncnc4ccc(-c5cn(CCCCCCC(=O)NO)nn5)cc34)cc2C)cn1

IC50 [1]: 0.27 nM
IC50 (Histone deacetylase 1): 1.4 nM
IC50 (cells [2]): > 50000 nM
IC50 [3]: 4.1 nM
IC50 [4]: 386 nM
IC50 (cells [5]): > 50000 nM
Compound: O=C(CCCCCn1cc(-c2ccc3ncnc(Nc4cccc(Cl)c4F)c3c2)nn1)NO

IC50 [1]: 3.6 nM
IC50 (Histone deacetylase 1): 5.6 nM
IC50 (cells [2]): 2880 nM
IC50 [3]: 13.6 nM
IC50 [4]: 707 nM
IC50 (cells [5]): 8790 nM
Compound: O=C(CCCCCCn1cc(-c2ccc3ncnc(Nc4ccc(OCc5nccs5)c(Cl)c4)c3c2)nn1)NO
